High-throughput results from PubChem BioAssay.
Most compounds without a hit are left out; they make up all but 1.8% or so of the library.
A3G deaminase: APOBEC3G (human) deaminase inhibition; 0.28% of 330,000 active; recombinant A3G, ssDNA deamination FAM/TAMRA fluorescence; Q9HC16; AID 493012; inhibition, % at 20 µM;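 active = inhibition of at least 40% at 20 µM, with no more than 30% in the related APOBEC3A deaminase screen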;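 note: plate controls were DMSO wells with A3G for no effect and wells lacking A3G enzyme for full effect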
Target sequence (Q9HC16 whole entry, looked up): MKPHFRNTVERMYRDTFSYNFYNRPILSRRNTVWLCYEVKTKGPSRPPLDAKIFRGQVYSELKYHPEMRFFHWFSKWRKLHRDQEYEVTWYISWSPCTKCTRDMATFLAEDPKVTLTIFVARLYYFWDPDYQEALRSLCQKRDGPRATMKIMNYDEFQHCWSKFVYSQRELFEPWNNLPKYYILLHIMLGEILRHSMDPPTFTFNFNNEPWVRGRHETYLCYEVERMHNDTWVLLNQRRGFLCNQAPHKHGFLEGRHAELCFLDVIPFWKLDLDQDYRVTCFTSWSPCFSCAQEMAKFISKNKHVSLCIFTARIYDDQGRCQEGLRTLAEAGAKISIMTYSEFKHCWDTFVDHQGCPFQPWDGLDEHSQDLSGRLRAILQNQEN
pCIP destab: lowers stability of the mouse p/CIP coactivator protein; 0.01% of 290,000 active; AID 1984; Q05BA5; decrease of EGFP signal, % at 10 µM; F442A p/CIP-EGFP cells, EGFP fluorescence, 16 h;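 active = EGFP signal decrease of at least 30% at 10 µM or well 3 SD below plate mean, unless failing retest; inactive = the rest, including hits failing retest or dose response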
APOBEC3A inh: human APOBEC3A DNA deaminase inhibition; 0.41% of 330,000 active; recombinant A3A, FAM/TAMRA ssDNA deamination fluorescence; inhibition, % at 20 µM; AID 493011;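 active = at least 40% inhibition at 20 µM here, with at most 30% in a related deaminase screen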;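 note: plate controls were A3A with DMSO for no effect and wells lacking A3A enzyme for full effect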
Tb MetRS inh: blocks T. brucei methionyl-tRNA synthetase activity | purified T. brucei MetRS, ATP depletion, Kinase-Glo luminescence | inhibition, % at 11.9 µM | 0.4% of 360,000 active | AID 624268;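 active = inhibition above a per-plate cutoff of the control wells' mean inhibition plus 3 SD, cut at about 5.5% in these data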;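 note: 0% = DMSO wells median and 100% = median of wells with control inhibitor compound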
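Measured by: Kinase-Glo luciferase luminescence reporting remaining unconsumed ATP. Material: purified T. brucei MetRS enzyme. Doses: 11.9 µM compound single dose, 0.9% DMSO. Medium: HEPES buffer containing pyrophosphatase, BSA, spermine, DTT. Times: 15 min preincubation, 2 h reaction, all 25 °C. Reagent: methionine, ATP and bulk E. coli tRNA.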
PHOSPHO1 inh: blocks human PHOSPHO1 phosphatase activity; Q8TCT1; recombinant PHOSPHO1, absorbance phosphatase assay; inhibition, % at 13.3 µM; 1.1% of 290,000 active; in the data active = inhibition above about 60%
Target sequence (Q8TCT1 whole entry, looked up): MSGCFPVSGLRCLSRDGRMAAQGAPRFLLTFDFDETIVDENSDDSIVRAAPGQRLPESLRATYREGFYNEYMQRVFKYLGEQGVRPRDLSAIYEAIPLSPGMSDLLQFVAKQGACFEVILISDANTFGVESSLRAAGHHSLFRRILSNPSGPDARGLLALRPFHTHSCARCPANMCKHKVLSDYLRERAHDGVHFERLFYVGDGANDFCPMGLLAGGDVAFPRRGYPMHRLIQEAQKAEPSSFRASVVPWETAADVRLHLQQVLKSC
Tb MetRS conf: Trypanosoma brucei MetRS inhibition confirmed; shares compounds with Tb MetRS inh; T. brucei MetRS enzyme, luminescence (ATP depletion); inhibition, % at 11.9 µM; 93% of 1,400 active; AID 624412; in the data active = inhibition above about 7%
Jurkat tox: kills Jurkat cells in T. brucei MetRS counterscreen | inhibition, % at 8.3 µM | Jurkat cells viability, ATP luminescence | AID 624413 | 12% of 1,400 active | shares compounds with Tb MetRS inh; in the data active = inhibition above about 15%;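 note: 0% = vehicle and 100% = reference inhibitor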
Tb MetRS inh FP: orthogonal test for Trypanosoma brucei MetRS inhibitors; inhibition, % at 11.9 µM; 44% of 1,400 active; shares compounds with Tb MetRS inh; purified T. brucei MetRS, fluorescence polarization; in the data active = inhibition above about 17%;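 note: 0% = vehicle wells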
Active calls of the source: *; / = not tested or not shown; ! = a repeat was not active.

SMILES | A3G deaminase | pCIP destab | APOBEC3A inh | Tb MetRS inh | PHOSPHO1 inh | Tb MetRS conf | Jurkat tox | Tb MetRS inh FP
COc1ccc(NC(=O)COC(=O)CCCOc2ccc(Cl)cc2Cl)cc1 | -6 | -1 | 4 | 7.0* | 11 | 17* | -8 | 23*
CC(=O)Nc1ccc(-c2cn3ccsc3n2)cc1 | 3 | -4 | 3 | 0 | 23 | / | / | /
Oc1ccc(/C=N/Nc2ccnc3cc(Cl)ccc23)cc1O | -1 | -10 | 0 | 5.6* | 53 | 13* | 77* | 26*
CC(OC(=O)CNC(=O)c1ccc(Cl)c([N+](=O)[O-])c1)C(=O)NC1CCCCC1C (stereo not given) | -8 | / | -3 | 7.2* | / | 26* | -1 | 13
O=c1c2c([nH]c3ccc(Br)cc13)CCCC2 | -2 | 3 | -18 | 14* | -18 | 27* | 5 | 14
Brc1ccc(OCc2nc3ccccc3[nH]2)cc1 | -7 | -9 | -2 | 10* | 39 | 16* | 0 | 9
CCN1C(=O)C(CC(=O)Nc2ccc(Br)cc2)N(CCCc2ccccc2)C1=S (stereo not given) | -1 | -3 | 8 | 66* | 33 | 77* | 8 | 62*
CC(=O)C1=C(O)CCCC1=NCc1nc2ccccc2[nH]1 | -12 | 3 | 1 | 6.2* | 6 | 12* | -6 | 9
O=C(OCC1CC(c2ccccc2)=NO1)c1ccco1 (stereo not given) | -5 | -6 | 0 | -1 | 36 | / | / | /
O=C(c1cccnc1)N1CCN(c2ccc([N+](=O)[O-])cc2Cl)CC1 | -4 | -1 | -2 | 5.8* | 2 | 17* | 2 | 9
COC(=O)C1=C(C)N(Cc2ccccc2)C(=NCC2CC2)N[C@H]1c1ccccc1 | 7 | / | 39 | 0 | / | / | / | /
O=C(CSCc1ccc([N+](=O)[O-])cc1)N/N=C/c1cccnc1 | -7 | -15 | -1 | 9.2* | -6 | 34* | -4 | 10
CC(C)CN(CC(C)C)S(=O)(=O)N1CCC(C(=O)NC2CCCCCCC2)CC1 | -6 | 2 | 0 | -1 | -18 | / | / | /
Cc1csc(Nc2ccccc2C(F)(F)F)n1 | -7 | 1 | -5 | 0 | -13 | / | / | /
Cc1cccc(CN2CCc3c([nH]c4ccccc34)C2)c1 | -3 | -4 | 3 | 5.8* | 37 | 15* | 13 | 7
COc1ccccc1OCC(=O)NNC(=O)C(=O)N1CCCC1 | -6 | 0 | 0 | 0 | -10 | / | / | /
CCCC(=O)NCCCc1nc2ccccc2[nH]1 | -9 | -6 | -2 | -1 | 0 | / | / | /
O=C(N/N=C/c1cccnc1)c1ccccc1[N+](=O)[O-] | -4 | 11 | 0 | 0 | -5 | / | / | /
CN(C)C(=O)c1ccccc1Sc1ccc(Cl)cc1Cl | 5 | -4 | 3 | 6.0* | 4 | 16* | -5 | 3
Cn1c(CC(=O)Nc2ccccc2F)nnc1SCC(=O)NC1CCCCC1 | -9 | -11 | -4 | 79* | 22 | 0 | 4 | 0
COc1ccc(NC(=O)CN2C(=O)C(C)SC(C)C2=O)c(OC)c1 (stereo not given) | -5 | 0 | -2 | 0 | -8 | / | / | /
COc1ccc(-c2nc3ccc(Br)cn3c2Cc2ccsc2)cc1OC | / | / | / | -1 | / | / | / | /
CCc1ccc(C2CC(=O)N(c3cccc(F)c3)C3=C2C(=O)OC3)cc1 (stereo not given) | -4 | -8 | -6 | -1 | 24 | / | / | /
O=C(COc1ccccc1)NCC1(N2CCCCC2)CCCCC1 | -8 | 2 | -5 | 0 | 16 | / | / | /
NC(=NCCCCCCN=C(N)/N=C(\N)Nc1ccc(Cl)cc1)/N=C(\N)Nc1ccc(Cl)cc1 | -9 | 10 | 0 | 45*! | 0 | 53* | 31* | 51*
SMILES | A3G deaminase | pCIP destab | APOBEC3A inh | Tb MetRS inh | PHOSPHO1 inh | Tb MetRS conf | Jurkat tox | Tb MetRS inh FP
Cc1cccc(NC(=O)c2sc3nc4c(c(-c5cccs5)c3c2N)CN(C)CC4)c1 | -6 | -4 | -11 | -1 | -21 | / | / | /
S=C(NCc1ccncc1)Nc1cc(Cl)cc(Cl)c1 | -5 | 13 | -3 | 10* | -6 | 23* | 0 | 13
COc1ccc(CCC(=O)NCCc2nc3ccccc3[nH]2)cc1 | 0 | 2 | 4 | 9.4* | -19 | 16* | -4 | 1
O=C(CCSc1ccc(Br)cc1)Nc1cccnc1 | 2 | 6 | 0 | 6.4* | 32 | 11* | -3 | 4
Cc1ccc(CNC(=O)Cn2cccc2C(=O)c2ccccc2C)cc1 | -2 | -2 | 4 | -1 | -17 | / | / | /
COc1ccc(OCCn2c(N)nc3ccccc32)cc1 | -7 | -7 | -7 | 39* | -14 | 62* | 0 | 32*
CCc1ccc(-c2cc(C)no2)cc1S(=O)(=O)N1CCN(C(=O)c2ccco2)CC1 | -6 | 12 | -5 | -1 | 40 | / | / | /
Fc1ccc2[nH]c3c(N4CCc5ccccc5C4)ncnc3c2c1 | -6 | -37 | 1 | 58* | 27 | 14* | 50* | 13
CCOC1=C2[C@H](c3ccccc3)N(S(=O)(=O)c3ccc(C)cc3)C[C@H]2n2c(=O)n(-c3ccccc3)c(=O)n2C1 | / | / | / | -1 | / | / | / | /
Cc1ccc(NC(=O)c2cc(-c3ccc(C)o3)nc3ccccc23)cc1 | 5 | -4 | 6 | -2 | 37 | / | / | /
O=C(CSc1ccc(-c2nc3ccccc3[nH]2)cn1)Nc1ccc(S(=O)(=O)NC2CC2)cc1 | -4 | -2 | -2 | 64* | -2 | 69* | 9 | 75*
Cn1nc(C(F)(F)F)c(-c2ccc(F)cc2)c1NC(=O)Nc1ccc(F)cc1 | -1 | -4 | 1 | 9.4* | -1 | 21* | 6 | 14
O=C(NC1CCCCC1)c1ccc(-n2cncn2)c([N+](=O)[O-])c1 | -6 | / | 0 | 24* | / | 51* | 8 | 28*
CCOc1ccc(C(=O)n2cnnc2N)cc1 | -4 | -2 | -6 | 0 | -10 | / | / | /
CC(=O)Nc1c(Cl)cc(Cl)c2c1Cc1cc(Cl)ccc1-2 | / | / | / | 0 | / | / | / | /
O=C(CCCN1C(=O)C(c2ccccc2)Oc2cccnc21)NCc1ccccc1F (stereo not given) | 2 | -4 | 1 | 0 | 13 | / | / | /
COc1ccc(OCCCC(=O)NCCc2nc3ccccc3[nH]2)cc1 | -2 | -6 | 0 | 48* | 32 | 70* | -3 | 32*
COc1ccc(CCN2C(=S)N(C)C(=O)C2CC(=O)Nc2ccc(F)cc2)cc1 (stereo not given) | 8 | -9 | 4 | 58* | 16 | 81* | 6 | 51*
O=C(CC(=O)Nc1ccc(Br)cc1)Nc1ccc(Br)cc1 | -7 | 2 | -6 | 7.0* | 15 | 11* | -3 | 10
